Experimental data from the M2OR odorant receptor database.
Changes are numbered by the printed parent chain.

Legend:
Conditions in all cases: stereoisomer not certain
[1] = target: T1, OR9A4 (Homo sapiens) (UniProt Q8NGU2)
T1 sequence (whole entry): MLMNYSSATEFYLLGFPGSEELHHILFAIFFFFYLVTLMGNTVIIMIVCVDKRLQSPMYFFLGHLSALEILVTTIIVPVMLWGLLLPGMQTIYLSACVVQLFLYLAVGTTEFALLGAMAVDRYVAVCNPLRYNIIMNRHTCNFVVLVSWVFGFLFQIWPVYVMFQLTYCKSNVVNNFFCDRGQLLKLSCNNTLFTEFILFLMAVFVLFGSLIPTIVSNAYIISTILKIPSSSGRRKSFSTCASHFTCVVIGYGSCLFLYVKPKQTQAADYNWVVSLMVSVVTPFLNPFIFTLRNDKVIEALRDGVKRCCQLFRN
Procedure, shortened: (§1)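 Values were gathered from published papers (main text and supplementary material), with extra details requested from the original authors when needed, and checked for typos and inconsistencies. Each receptor–molecule pair is called responsive (active) if the original authors judged the measured signal statistically different from baseline, and non-responsive (inactive) otherwise. Assay methods varied by source, often transient mammalian cell-line luciferase assays. Recorded details include cell line, G-protein, co-transfected protein and tags.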

[2] = target: T2, OR9G1 (Homo sapiens) (UniProt Q8NH87)
T2 sequence (whole entry): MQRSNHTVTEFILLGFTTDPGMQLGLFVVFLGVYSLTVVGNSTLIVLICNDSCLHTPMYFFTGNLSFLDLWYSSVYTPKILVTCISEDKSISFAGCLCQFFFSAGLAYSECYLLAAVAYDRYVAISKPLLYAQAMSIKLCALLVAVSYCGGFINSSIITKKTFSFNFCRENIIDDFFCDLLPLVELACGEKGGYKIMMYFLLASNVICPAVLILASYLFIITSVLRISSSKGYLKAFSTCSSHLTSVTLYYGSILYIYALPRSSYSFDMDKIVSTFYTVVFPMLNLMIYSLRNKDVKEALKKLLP
Procedure, shortened: as §1

[3] = target: T3, OR9G4 (Homo sapiens) (UniProt Q8NGQ1)
T3 sequence (whole entry): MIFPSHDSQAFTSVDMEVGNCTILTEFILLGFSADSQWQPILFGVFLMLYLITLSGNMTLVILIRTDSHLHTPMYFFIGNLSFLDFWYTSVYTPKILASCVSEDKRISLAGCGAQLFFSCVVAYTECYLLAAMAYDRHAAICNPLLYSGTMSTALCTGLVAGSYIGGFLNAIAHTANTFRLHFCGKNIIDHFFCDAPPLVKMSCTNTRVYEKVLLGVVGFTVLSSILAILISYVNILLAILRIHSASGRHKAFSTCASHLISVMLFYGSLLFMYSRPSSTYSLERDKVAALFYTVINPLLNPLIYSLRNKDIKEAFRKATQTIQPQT
Procedure, shortened: as §1

[4] = test system: T4, OR9G4 H6Y N206D V222A
T4 sequence (whole entry): T3 sequence (whole entry) with H6Y, N206D, V222A
Procedure, shortened: as §1

[5] = test system: T5, OR9G4 N206D V222A
T5 sequence (whole entry): T3 sequence (whole entry) with N206D, V222A
Procedure, shortened: as §1

[6] = test system: T6, OR9G9
T6 sequence (whole entry): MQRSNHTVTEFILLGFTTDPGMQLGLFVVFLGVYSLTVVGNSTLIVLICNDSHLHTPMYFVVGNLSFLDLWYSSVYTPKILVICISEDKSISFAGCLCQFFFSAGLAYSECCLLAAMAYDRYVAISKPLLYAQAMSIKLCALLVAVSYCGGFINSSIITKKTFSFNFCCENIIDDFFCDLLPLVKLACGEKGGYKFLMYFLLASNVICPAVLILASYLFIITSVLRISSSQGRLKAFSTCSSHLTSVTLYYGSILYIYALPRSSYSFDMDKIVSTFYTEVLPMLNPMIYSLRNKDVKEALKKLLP
Procedure, shortened: as §1

[7] = target: T7, OR9I1 (Homo sapiens) (UniProt Q8NGQ6)
T7 sequence (whole entry): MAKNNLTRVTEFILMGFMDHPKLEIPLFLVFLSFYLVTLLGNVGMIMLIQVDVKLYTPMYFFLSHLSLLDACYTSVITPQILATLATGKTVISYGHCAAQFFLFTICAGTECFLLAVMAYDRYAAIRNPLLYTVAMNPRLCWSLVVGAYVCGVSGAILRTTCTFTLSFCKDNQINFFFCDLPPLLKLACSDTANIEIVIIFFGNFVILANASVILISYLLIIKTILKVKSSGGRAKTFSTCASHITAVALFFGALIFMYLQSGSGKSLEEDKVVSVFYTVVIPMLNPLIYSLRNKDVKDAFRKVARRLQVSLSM
Procedure, shortened: as §1

[8] = target: T8, OR9K2 (Homo sapiens) (UniProt Q8NGE7)
T8 sequence (whole entry): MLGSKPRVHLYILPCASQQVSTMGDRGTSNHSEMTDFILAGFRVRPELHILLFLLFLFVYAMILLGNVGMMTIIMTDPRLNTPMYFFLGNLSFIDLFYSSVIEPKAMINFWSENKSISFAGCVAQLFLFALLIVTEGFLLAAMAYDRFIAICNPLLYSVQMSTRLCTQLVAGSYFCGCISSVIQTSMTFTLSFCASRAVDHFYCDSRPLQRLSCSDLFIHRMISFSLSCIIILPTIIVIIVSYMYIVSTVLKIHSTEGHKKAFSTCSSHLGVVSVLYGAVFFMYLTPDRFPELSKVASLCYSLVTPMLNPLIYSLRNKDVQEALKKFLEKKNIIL
Procedure, shortened: as §1

[9] = test system: T9, OR9K2 R207H
T9 sequence (whole entry): T8 sequence (whole entry) with R207H
Procedure, shortened: as §1

[10] = target: T10, OR9G9 (Homo sapiens) (UniProt P0C7N8)
T10 sequence (whole entry): T6 sequence (whole entry) with G193C
Procedure, shortened: as §1

Measured: odorant receptor agonist call

CCCC(S)CCOC(C)=O (stereo not drawn)
inactive: [1] | [2] | [3] | [4] | [5] | [6] | [7] | [8] | [9]

CCC(S)C(C)CO (stereo not drawn)
inactive: [1] | [2] | [3] | [10] | [7] | [8]

CCC1OC(=O)C(O)=C1C (stereo not drawn)
inactive: [1] | [2] | [3] | [4] | [5] | [6] | [7] | [8] | [9]

CCCCCC(=O)C(C)C(C)=O (stereo not drawn)
inactive: [1] | [2] | [3] | [10] | [7] | [8]

CC1=NC(C)C(C)S1 (stereo not drawn)
inactive: [1] | [2] | [3] | [4] | [5] | [6] | [7] | [8] | [9]

CC1=C(O)C(=O)OC1C (stereo not drawn)
inactive: [1] | [2] | [3] | [4] | [5] | [6] | [7] | [8] | [9]

CCCCC(S)C(C)CO (stereo not drawn)
inactive: [1] | [2] | [3] | [10] | [7] | [8]

CC1=C(O)C(=O)C(C)O1 (stereo not drawn)
inactive: [1] | [2] | [3] | [4] | [5] | [6] | [7] | [8] | [9]

CC1CCCCCCCCCCCCC(=O)C1 (stereo not drawn)
inactive: [1] | [2] | [3] | [10] | [7] | [8]

CCCCCCC=CCCC=O
inactive: [1] | [2] | [3] | [4] | [5] | [10] | [7] | [9]

CCC1OC(C)=C(O)C1=O (stereo not drawn)
inactive: [1] | [2] | [3] | [4] | [5] | [6] | [7] | [8] | [9]

Cc1cnc(C)c(C)n1
inactive: [1] | [2] | [3] | [4] | [5] | [6] | [7] | [8] | [9]

CCCCCC(S)C(C)CO (stereo not drawn)
inactive: [1] | [2] | [3] | [10] | [7] | [8]

CC(=O)c1c(C)c([N+](=O)[O-])c(C(C)(C)C)c([N+](=O)[O-])c1C
inactive: [1] | [2] | [3] | [10] | [7] | [8]

CC(CO)CS (stereo not drawn)
inactive: [1] | [2] | [3] | [10] | [7] | [8]
